Laboratory results: ChEMBL document CHEMBL4049426, “Identification of the Clinical Candidate (R)-(1-(4-Fluorophenyl)-6-((1-methyl-1H-pyrazol-4-yl)sulfonyl)-4,4a,5,6,7,8-hexahydro-1H-pyrazolo[3,4-g]isoquinolin-4a-yl)(4-(trifluoromethyl)pyridin-2-yl)methanone (CORT125134): A Selective Glucocorticoid Receptor (GR) Antagonist” (J Med Chem, 2017)

Assays:
estrogen receptor = biological target: T1, estrogen receptor (Homo sapiens, UniProt P03372); experiment: Inhibition of radioligand binding to estrogen receptor (unknown origin) at 1 uM relative to control
T1 sequence (P03372 whole entry): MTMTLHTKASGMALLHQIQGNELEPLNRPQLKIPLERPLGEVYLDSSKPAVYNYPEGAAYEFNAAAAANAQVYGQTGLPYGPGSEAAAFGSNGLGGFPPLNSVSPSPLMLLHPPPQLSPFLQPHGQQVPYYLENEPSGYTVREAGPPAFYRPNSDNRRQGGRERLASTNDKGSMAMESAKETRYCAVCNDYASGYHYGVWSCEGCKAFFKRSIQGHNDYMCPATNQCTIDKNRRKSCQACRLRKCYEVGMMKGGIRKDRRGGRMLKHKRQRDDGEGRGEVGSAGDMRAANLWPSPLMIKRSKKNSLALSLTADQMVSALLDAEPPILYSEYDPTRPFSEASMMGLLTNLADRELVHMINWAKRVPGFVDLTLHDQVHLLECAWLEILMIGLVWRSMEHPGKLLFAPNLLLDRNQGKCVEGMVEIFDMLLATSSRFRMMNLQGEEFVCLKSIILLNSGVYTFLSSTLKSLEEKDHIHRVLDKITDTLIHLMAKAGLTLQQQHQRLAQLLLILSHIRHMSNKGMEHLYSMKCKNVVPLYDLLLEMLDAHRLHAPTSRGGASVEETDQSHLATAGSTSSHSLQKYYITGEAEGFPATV

[1] = Protein binding in human plasma; assay type: ADME, cell-free; settings: read-out: PPB (converted)
Cytochrome P450 3A5 = Cytochrome P450 3A5 (Homo sapiens, UniProt P20815); experiment: Inhibition of CYP3A5 (unknown origin); assay type: ADME
Cytochrome P450 3A5, sequence (P20815 whole entry): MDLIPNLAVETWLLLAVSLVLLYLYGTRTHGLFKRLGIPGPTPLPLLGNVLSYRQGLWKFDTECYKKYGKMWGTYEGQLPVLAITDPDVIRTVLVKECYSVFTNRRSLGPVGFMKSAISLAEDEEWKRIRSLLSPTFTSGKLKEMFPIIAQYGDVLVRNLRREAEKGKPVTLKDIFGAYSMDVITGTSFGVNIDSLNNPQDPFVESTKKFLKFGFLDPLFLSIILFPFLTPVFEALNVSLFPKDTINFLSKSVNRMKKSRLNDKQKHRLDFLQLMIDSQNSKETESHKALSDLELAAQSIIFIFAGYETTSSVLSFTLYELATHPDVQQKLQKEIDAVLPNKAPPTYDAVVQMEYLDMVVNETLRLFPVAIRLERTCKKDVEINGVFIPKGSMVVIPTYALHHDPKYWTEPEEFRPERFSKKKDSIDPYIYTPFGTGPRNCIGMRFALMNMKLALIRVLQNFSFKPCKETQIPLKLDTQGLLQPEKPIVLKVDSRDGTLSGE

[2] = Cmax in Sprague-Dawley CD-1 rat plasma at 5 mg/kg, po administered through gavage measured up to 24 hrs by LC/MS analysis; assay type: ADME, organism-based; parameters: dose 5 mg/kg, route oral
In short: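 Jugular-catheterized male Sprague Dawley CD-1 rats (220-250g). Oral arm: five rats, 5mg/kg gavage, 1mg/mL in DMSO:0.5% methylcellulose 10:90, 5mL/kg, sampled pre-dose and 0.25-24 h. i.v. arm: three rats, 1mg/kg, 0.5mg/mL in DMSO:PEG400:propylene glycol 10:45:45, sampled pre-dose and 0.08-24 h. Plasma by LC/MS.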

progesterone receptor = biological target: T2, progesterone receptor (Homo sapiens, UniProt P06401); experiment: Inhibition of radioligand binding to progesterone receptor (unknown origin) at 1 uM relative to control
T2 sequence (P06401 whole entry): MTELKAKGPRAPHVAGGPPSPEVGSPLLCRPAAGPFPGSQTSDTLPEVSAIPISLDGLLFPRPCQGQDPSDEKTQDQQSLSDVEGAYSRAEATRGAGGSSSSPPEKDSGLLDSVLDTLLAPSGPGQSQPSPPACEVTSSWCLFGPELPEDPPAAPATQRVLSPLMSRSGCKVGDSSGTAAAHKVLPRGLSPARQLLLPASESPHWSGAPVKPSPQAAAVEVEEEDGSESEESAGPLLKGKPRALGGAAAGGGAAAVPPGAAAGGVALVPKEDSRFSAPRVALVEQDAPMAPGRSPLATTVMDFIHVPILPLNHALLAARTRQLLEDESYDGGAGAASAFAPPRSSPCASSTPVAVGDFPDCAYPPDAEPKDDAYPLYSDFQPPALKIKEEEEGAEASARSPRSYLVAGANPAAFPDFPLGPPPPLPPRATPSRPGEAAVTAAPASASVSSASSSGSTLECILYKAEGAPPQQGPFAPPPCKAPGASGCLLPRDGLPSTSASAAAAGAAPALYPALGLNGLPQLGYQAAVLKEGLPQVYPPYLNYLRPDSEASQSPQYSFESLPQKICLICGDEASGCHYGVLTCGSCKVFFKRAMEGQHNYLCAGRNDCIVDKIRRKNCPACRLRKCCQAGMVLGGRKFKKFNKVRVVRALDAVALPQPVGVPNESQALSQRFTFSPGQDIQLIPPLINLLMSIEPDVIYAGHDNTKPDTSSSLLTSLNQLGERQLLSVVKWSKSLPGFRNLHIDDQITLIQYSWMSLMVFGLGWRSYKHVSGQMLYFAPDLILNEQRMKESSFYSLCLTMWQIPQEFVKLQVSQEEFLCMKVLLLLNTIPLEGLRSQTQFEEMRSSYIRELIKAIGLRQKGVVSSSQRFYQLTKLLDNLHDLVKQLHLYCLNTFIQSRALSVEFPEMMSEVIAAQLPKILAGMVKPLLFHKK

Cytochrome P450 2C19 = Cytochrome P450 2C19 (Homo sapiens, UniProt P33261); experiment: Time-dependent inhibition of CYP2C19 (unknown origin); assay type: ADME
Cytochrome P450 2C19, sequence (P33261 whole entry): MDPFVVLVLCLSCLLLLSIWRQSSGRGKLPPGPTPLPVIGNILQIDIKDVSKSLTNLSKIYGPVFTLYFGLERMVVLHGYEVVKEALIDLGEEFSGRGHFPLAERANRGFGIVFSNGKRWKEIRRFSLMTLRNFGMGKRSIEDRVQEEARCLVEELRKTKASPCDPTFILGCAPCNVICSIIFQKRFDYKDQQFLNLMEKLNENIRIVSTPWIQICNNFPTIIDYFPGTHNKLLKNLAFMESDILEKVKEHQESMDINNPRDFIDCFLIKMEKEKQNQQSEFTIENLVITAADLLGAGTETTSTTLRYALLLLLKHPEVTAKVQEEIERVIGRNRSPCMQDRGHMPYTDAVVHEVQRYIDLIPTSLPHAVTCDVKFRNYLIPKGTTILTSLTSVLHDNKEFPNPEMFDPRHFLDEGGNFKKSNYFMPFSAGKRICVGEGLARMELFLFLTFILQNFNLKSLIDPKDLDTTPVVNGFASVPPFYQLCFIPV

Cytochrome P450 3A4 = Cytochrome P450 3A4 (Homo sapiens, UniProt P08684); experiment: Inhibition of CYP3A4 (unknown origin); assay type: ADME
Cytochrome P450 3A4, sequence (P08684 whole entry): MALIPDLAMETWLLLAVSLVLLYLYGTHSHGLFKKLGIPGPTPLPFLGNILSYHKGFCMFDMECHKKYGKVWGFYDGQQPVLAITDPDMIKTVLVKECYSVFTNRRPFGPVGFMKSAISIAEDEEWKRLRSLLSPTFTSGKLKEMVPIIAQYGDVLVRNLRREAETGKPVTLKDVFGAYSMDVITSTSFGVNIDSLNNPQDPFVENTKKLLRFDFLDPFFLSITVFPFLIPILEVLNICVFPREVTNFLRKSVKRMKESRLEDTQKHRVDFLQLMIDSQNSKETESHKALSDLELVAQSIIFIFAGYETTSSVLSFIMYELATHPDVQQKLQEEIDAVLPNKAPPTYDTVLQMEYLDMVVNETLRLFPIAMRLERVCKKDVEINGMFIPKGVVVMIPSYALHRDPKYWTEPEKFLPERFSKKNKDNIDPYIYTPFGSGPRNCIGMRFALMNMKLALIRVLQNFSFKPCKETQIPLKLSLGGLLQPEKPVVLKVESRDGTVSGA

[3] = biological target: T3, Glucocorticoid receptor (Rattus norvegicus) (UniProt P06536); experiment: (§1) Agonist activity at rat glucocorticoid receptor in primary hepatocytes assessed as induction of tyrosine amino transferase activity measured after 20 hrs; assay type: cell-based
T3 sequence (whole entry): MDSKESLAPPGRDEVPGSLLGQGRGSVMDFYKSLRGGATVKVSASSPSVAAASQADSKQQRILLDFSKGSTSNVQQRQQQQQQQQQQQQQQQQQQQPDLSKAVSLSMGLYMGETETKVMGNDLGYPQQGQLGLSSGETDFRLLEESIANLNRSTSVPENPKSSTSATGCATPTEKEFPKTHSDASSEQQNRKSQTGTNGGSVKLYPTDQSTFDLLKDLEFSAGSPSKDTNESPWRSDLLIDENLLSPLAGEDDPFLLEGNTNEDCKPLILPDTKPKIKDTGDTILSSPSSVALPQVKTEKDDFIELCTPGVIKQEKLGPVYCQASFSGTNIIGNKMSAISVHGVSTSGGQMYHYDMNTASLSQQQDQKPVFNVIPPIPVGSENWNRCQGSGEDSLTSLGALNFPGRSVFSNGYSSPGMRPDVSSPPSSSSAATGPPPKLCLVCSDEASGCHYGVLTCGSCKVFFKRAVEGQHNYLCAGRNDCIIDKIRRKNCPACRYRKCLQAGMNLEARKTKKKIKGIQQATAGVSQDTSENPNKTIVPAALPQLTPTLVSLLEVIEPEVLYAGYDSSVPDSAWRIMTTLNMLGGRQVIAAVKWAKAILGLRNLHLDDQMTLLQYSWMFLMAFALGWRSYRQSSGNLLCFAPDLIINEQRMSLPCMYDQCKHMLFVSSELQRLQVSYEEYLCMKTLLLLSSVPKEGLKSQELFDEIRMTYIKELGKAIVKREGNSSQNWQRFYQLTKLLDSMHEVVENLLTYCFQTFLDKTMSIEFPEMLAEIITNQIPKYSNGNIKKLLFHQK

Glucocorticoid receptor = biological target: T4, Glucocorticoid receptor (Rattus norvegicus, UniProt P06536); experiment: as §1; assay type: cell-based
T4 sequence (P06536 whole entry): T3 sequence (whole entry)

Structure (SMILES): Cn1cc(S(=O)(=O)N2CCC3=Cc4c(cnn4-c4ccc(F)cc4)C[C@]3(C(=O)c3cc(C(F)(F)F)ccn3)C2)cn1 [RELACORILANT]
- inhibition at 1 µM (estrogen receptor): < 10%
- fraction unbound [1]: 0.005
- IC50 (Cytochrome P450 3A5): 4.9 µM
- Cmax [2]: 297 ng/mL
- inhibition at 1 µM (progesterone receptor): < 10%
- TDI (Cytochrome P450 2C19): Not Active
- IC50 (Cytochrome P450 3A4): 1.3 µM
- Emax [3]: 22%
- EC50 (Glucocorticoid receptor): > 10 µM
